Assay results taken from ChEMBL document CHEMBL5252545, “Elucidation of antimicrobial activity and mechanism of action by N-substituted carbazole derivatives” (Bioorg Med Chem Lett, 2017).
Activity calls are given as the source filed them. The rule behind the calls is not given here.

Legend:
[1] = Dissociation constant, pKa of the compound; assay type: physicochemical
Nakaseomyces glabratus = test: Fungicidal against wild type Candida glabrata ATCC 90030 assessed as cell death at 5 to 10 uM measured upto 24 hrs by time-kill assay; assay type: functional, organism-based; details: dose 5-10 µM
Procedure, shortened: (§1)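 Time-kill assay: C. albicans or C. glabrata cells at 1×10^5 CFU/ml incubated with compound at 5 or 10 μM. DMSO final concentration 1%. Viability followed over time.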

[2] = target: T1, Plasma membrane ATPase 1 (Saccharomyces cerevisiae (strain ATCC 204508 / S288c) (Baker's yeast)) (UniProt P05030); test: Inhibition of Saccharomyces cerevisiae H+ ATPase pma1 isoform assessed as reduction in ATP hydrolysis rate at 10 uM measured upto 150 sec by measuring […] ATPase activity by spectrophotometry method
T1 sequence (whole entry): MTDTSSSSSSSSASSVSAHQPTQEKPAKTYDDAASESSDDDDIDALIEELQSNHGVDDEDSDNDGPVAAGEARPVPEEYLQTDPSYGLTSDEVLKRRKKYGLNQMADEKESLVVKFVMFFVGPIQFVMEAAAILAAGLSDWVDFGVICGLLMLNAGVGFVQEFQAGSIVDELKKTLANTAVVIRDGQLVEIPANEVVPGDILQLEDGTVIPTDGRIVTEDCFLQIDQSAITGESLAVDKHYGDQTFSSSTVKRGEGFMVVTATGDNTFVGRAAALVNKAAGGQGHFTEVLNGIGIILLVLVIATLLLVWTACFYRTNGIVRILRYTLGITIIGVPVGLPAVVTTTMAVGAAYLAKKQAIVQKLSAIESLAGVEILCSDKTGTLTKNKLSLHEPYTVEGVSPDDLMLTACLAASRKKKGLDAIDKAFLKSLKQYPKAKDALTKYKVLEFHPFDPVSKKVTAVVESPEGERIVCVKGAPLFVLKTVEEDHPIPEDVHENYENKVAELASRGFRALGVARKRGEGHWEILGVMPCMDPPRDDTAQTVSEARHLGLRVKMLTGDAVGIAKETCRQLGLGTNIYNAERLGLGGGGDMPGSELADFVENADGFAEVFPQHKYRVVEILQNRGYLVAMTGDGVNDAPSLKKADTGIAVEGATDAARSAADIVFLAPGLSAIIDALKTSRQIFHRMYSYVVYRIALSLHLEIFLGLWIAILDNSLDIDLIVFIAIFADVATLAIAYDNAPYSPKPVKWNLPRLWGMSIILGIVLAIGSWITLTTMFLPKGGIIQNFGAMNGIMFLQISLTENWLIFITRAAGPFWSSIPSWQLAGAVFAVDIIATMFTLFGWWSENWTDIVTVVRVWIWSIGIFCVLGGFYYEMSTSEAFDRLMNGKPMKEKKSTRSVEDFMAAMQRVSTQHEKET
Procedure, shortened: (§2)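 S. cerevisiae plasma membranes containing H⁺-ATPase added to start the reaction in pH 7 buffer with 5 mM ATP. Compound added at the indicated times, final DMSO 1.1%. Initial ATP hydrolysis rate read spectrophotometrically by NADH-coupled assay with phosphoenolpyruvate regenerating ATP.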

Candida albicans = test: Fungicidal activity against Candida albicans SC5314 assessed as cell death at 5 to 10 uM measured upto 24 hrs by time-kill assay; assay type: functional, organism-based; details: dose 5-10 µM; procedure, shortened: as §1
[3] = target: T1, Plasma membrane ATPase 1 (Saccharomyces cerevisiae (strain ATCC 204508 / S288c) (Baker's yeast)); test: Inhibition of Saccharomyces cerevisiae H+ ATPase pma1 isoform assessed as reduction in ATP hydrolysis rate at 50 uM measured upto 150 sec by measuring […] ATPase activity by spectrophotometry method; procedure, shortened: as §2
[4] = target: T1, Plasma membrane ATPase 1 (Saccharomyces cerevisiae (strain ATCC 204508 / S288c) (Baker's yeast)); test: Inhibition of Saccharomyces cerevisiae H+ ATPase pma1 isoform assessed as reduction in ATP hydrolysis rate at 100 uM measured upto 150 sec by measuring […] ATPase activity by spectrophotometry method; procedure, shortened: as §2

| SMILES | pKa [1] | also measured |
| --- | --- | --- |
| CCC(C)NCC(O)Cn1c2ccc(Cl)cc2c2cc(Cl)ccc21 (stereo not given) | 9.2 | Activity (Nakaseomyces glabratus): Active; inhibition [2]: Active; Activity (Candida albicans): Active |
| CN1CCN(CC(O)Cn2c3ccc(Cl)cc3c3cc(Cl)ccc32)CC1 (stereo not given) | 7.6 |  |
| OC(CN1CCOCC1)Cn1c2ccc(Cl)cc2c2cc(Cl)ccc21 (stereo not given) | 6.6 | inhibition [3]: Active |

Now from value to molecule, other results behind:

| pKa [1] | SMILES | also measured |
| --- | --- | --- |
| 2.7 | OC(Cn1cncn1)Cn1c2ccc(Cl)cc2c2cc(Cl)ccc21 (stereo not given) |  |
| 7.1 | OC(Cn1ccnc1)Cn1c2ccc(Cl)cc2c2cc(Cl)ccc21 (stereo not given) | inhibition [4]: Active |
